Test results: ChEMBL document CHEMBL1138430, “Novel tetrahydroisoquinolines are histamine H3 antagonists and serotonin reuptake inhibitors” (Bioorg Med Chem Lett, 2007); call rule not given here

Assays:
[1] = biological target: Sodium-dependent serotonin transporter (Rattus norvegicus, UniProt P31652); test: Binding affinity at rat SERT
[2] = biological target: Sodium-dependent serotonin transporter (Homo sapiens, UniProt P31645); test: Binding affinity at human SERT
Histamine H3 receptor [3] = biological target: T1, Histamine H3 receptor (Homo sapiens, UniProt Q9Y5N1); test: Binding affinity at human histamine H3 receptor
T1 sequence (Q9Y5N1 whole entry): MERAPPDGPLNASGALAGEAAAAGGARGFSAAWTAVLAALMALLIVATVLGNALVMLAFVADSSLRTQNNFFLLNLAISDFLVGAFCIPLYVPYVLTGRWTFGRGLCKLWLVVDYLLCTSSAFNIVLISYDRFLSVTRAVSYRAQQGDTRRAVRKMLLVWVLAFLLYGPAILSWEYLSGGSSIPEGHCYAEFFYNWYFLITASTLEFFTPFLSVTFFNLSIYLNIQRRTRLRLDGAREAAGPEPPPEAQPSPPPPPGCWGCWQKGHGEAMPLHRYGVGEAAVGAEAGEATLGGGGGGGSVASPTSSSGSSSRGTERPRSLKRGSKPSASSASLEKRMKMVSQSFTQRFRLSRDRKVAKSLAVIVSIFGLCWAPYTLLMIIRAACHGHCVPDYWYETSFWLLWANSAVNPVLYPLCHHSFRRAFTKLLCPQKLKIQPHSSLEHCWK

Histamine H3 receptor [4] = biological target: T1, Histamine H3 receptor; test: Antagonist activity at human histamine H3 receptor; type: functional; details: read-out: pA2 (converted)
[5] = Plasma clearance in po and iv dosed rat; type: ADME, organism-based
[6] = (§1) Volume of distribution at steady state in po and iv dosed rat; type: ADME, organism-based; details: in vivo, read-out: Vdss
[7] = (§2) Half life in po and iv dosed rat; type: ADME, organism-based; details: in vivo
[8] = (§3) Bioavailability in po dosed rat; type: ADME, organism-based; details: in vivo
[9] = test system: Voltage-gated potassium channel; test: Binding affinity for potassium channel at 1 uM; type: protein assay; details: human
[10] = test system: Voltage-gated calcium channel; test: Binding affinity for calcium channel at 1 uM; type: protein-complex assay; details: human
[11] = biological target: Sodium-dependent noradrenaline transporter (Homo sapiens, UniProt P23975); test: Inhibition of [3H]nisoxetine uptake in human NET expressed in MDCK cells; type: cell-based
Sodium-dependent noradrenaline transporter, sequence (P23975 whole entry): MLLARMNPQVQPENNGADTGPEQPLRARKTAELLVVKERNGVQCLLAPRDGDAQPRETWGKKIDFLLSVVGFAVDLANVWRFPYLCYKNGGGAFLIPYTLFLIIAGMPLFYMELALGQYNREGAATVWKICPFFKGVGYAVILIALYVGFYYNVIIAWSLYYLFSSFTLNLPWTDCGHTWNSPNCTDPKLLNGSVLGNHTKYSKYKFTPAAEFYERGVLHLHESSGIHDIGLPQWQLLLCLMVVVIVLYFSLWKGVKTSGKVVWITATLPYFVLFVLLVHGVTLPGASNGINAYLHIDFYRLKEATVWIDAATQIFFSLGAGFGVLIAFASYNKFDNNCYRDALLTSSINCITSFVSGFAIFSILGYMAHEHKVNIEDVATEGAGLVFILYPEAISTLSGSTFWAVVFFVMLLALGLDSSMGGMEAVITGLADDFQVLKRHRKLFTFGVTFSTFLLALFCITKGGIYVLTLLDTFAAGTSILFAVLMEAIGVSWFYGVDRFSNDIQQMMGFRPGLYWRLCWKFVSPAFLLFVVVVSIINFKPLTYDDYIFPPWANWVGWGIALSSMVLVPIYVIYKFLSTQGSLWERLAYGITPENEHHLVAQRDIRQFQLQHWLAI

[12] = biological target: Sodium-dependent dopamine transporter (Homo sapiens, UniProt Q01959); test: Inhibition of [3H]WIN-uptake in human DAT expressed in CHO cells; type: cell-based
Sodium-dependent dopamine transporter, sequence (Q01959 whole entry): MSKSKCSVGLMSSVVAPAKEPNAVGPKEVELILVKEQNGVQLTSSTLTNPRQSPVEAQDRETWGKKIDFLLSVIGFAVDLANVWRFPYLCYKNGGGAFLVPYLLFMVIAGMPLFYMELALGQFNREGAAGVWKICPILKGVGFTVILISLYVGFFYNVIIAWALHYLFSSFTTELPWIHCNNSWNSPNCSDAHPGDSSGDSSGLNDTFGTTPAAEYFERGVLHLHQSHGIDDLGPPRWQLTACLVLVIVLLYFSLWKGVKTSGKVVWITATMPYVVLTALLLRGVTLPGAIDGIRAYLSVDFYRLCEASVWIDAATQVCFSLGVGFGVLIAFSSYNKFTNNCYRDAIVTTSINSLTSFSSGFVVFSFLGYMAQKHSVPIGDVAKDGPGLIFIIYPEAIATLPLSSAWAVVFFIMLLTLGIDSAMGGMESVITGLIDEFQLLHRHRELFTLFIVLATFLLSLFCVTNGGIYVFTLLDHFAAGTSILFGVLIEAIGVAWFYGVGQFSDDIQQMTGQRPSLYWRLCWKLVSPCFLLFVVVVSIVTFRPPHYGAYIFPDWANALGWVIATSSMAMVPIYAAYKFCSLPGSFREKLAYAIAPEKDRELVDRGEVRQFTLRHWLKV
Procedure, shortened: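 Human DAT expressed in CHO cells; membranes were incubated on ice for 2 h with 10.9 nM [3H]-WIN 35,428, then harvested by rapid filtration. Nonspecific binding was defined with GBR-12909. Ki values are means of at least three experiments run in triplicate, with SEM.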

[13] = Cmax in rat brain at 10 mg/kg, po; type: ADME, organism-based; design: dose 10 mg/kg, route oral
Rattus norvegicus [14] = species: Rattus norvegicus; test: Ex vivo receptor occupancy at SERT in rat; type: functional
Rattus norvegicus [15] = species: Rattus norvegicus; test: Ex vivo receptor occupancy at histamine H3 receptor in rat; type: functional
Brain = test: Drug level in rat brain at 0.1 mg/kg; type: ADME, organism-based; design: dose 0.1 mg/kg; details: in vivo, read-out: Drug uptake
Rattus norvegicus [16] = test: as §1; type: ADME, organism-based; details: in vivo
Rattus norvegicus [17] = test: as §2; type: ADME, organism-based; details: in vivo
Rattus norvegicus [18] = test: as §3; type: ADME, organism-based; details: in vivo

Sodium-dependent serotonin transporter (Homo sapiens, UniProt P31645), sequence (P31645 whole entry): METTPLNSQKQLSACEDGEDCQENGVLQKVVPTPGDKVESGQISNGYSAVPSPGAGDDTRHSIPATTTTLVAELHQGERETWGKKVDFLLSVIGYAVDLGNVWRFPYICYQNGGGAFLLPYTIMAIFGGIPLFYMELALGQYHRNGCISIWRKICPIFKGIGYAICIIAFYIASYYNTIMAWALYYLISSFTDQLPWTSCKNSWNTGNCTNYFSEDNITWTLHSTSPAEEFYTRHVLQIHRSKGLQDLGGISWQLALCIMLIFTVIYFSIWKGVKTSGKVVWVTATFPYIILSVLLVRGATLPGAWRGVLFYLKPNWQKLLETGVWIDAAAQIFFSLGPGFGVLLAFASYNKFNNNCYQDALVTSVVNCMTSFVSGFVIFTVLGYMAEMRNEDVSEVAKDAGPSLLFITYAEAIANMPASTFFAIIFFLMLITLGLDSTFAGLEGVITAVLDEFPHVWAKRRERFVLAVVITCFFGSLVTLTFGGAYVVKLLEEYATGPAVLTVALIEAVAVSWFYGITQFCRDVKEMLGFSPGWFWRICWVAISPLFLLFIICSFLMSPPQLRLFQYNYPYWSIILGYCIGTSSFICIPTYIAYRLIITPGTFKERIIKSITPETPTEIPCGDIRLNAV
Sodium-dependent serotonin transporter (Rattus norvegicus, UniProt P31652), sequence (P31652 whole entry): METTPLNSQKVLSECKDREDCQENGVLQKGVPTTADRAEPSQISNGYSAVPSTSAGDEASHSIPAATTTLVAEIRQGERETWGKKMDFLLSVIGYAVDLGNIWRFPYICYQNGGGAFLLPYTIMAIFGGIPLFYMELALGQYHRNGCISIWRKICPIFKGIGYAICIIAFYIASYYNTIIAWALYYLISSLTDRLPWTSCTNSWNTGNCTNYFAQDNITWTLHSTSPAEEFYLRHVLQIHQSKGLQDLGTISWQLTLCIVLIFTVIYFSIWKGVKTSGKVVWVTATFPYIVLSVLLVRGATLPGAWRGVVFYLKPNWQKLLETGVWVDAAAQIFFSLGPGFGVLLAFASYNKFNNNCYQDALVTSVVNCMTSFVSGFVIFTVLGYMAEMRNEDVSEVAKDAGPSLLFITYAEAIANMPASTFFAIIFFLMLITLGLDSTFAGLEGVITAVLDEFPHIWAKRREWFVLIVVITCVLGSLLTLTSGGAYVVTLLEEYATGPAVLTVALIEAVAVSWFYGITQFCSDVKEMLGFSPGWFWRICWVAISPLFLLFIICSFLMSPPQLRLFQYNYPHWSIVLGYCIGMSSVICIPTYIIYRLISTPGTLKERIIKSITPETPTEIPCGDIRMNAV

Structure (SMILES)	Ki [1] [nM]	Ki [2] [nM]	Ki (Histamine H3 receptor [3]) [nM]	Kb (Histamine H3 receptor [4]) [nM]	further results
COc1cccc(C2CN(C)Cc3cc(OCCCN4CCC(F)CC4)ccc32)c1 (stereo unspecified)	4.3	4.3	2	0.851	
CN1Cc2cc(OCCCN3CCC(F)CC3)ccc2C(c2ccc(Cl)c(Cl)c2)C1 (stereo unspecified)	8.3	21	31	33.1	
CSc1ccc(C2CN(C)Cc3cc(OCCCN4CCC(F)CC4)ccc32)cc1 (stereo in doubt; 12o)	2.3	8.8			
CN1Cc2cc(OCCCN3CCC(F)CC3)ccc2C(c2ccc(SC(F)(F)F)cc2)C1 (stereo unspecified)	36	34	46		
CN1Cc2cc(OCCCN3CCC(F)CC3)ccc2C(c2ccc(S(C)(=O)=O)cc2)C1 (stereo unspecified)	22	135			
CN1Cc2cc(OCCCN3CCC(F)CC3)ccc2C(c2cccc(C(F)(F)F)c2)C1 (stereo unspecified)	30	15	11		
CSc1ccc(C2CN(C)Cc3cc(OCCCN4CCC(F)CC4)ccc32)cc1 (stereo in doubt; (-)/-12p)	5	4.2			
CN1Cc2cc(OCCCN3CCC(F)CC3)ccc2C(c2ccccc2Cl)C1 (stereo unspecified)	17	18	5.6		
CN1Cc2cc(OCCCN3CCC(F)CC3)ccc2C(c2ccccc2)C1 (stereo unspecified)		46	3.3	0.724	
CN1Cc2cc(OCCCN3CCC(F)CC3)ccc2C(c2ccc(C(F)(F)F)cc2)C1 (stereo unspecified)	14	8.6	18		
CN1Cc2cc(OCCCN3CCC(F)CC3)ccc2C(c2cc(Cl)ccc2Cl)C1 (stereo unspecified)	120	107	9.3	4.57	
COc1ccc(C2CN(C)Cc3cc(OCCCN4CCC(F)CC4)ccc32)cc1 (stereo in doubt; 12b)					clearance [5]: 32.3 mL/min/kg; Vdss (Rattus norvegicus [16]): 5.1 L/kg; half-life [7]: 13.3 h; F (Rattus norvegicus [18]): 13%
COc1ccc(C2CN(C)Cc3cc(OCCCN4CCC(F)CC4)ccc32)cc1Cl (stereo unspecified)	5.3	5.7	9.7	6.17	
CN1Cc2cc(OCCCN3CCC(F)CC3)ccc2C(c2cccc(Cl)c2)C1 (stereo unspecified)		24		1.38	
COc1ccc([C@H]2CN(C)Cc3cc(OCCCN4CCOC[C@@H]4C)ccc32)cc1			6.9	2.95	
COc1ccc(C2CN(C)Cc3cc(OCCCN4CCOCC4)ccc32)cc1 (stereo unspecified)				2.29	

Now from value to compound, other results behind:

Ki [1] [nM]	Ki [2] [nM]	Ki (Histamine H3 receptor [3]) [nM]	Kb (Histamine H3 receptor [4]) [nM]	Structure (SMILES)	further results
16		8.3		CN1Cc2cc(OCCCN3CCC(F)CC3)ccc2C(c2ccc(Cl)cc2)C1 (stereo unspecified)	
2.7	4.7	7.3		CCOc1ccc(C2CN(C)Cc3cc(OCCCN4CCC(F)CC4)ccc32)cc1 (stereo unspecified)	clearance [5]: 29.9 mL/min/kg; Vd [6]: 15.5 L/kg; half-life [7]: 10.3 h; bioavailability [8]: 11%
	4.3	10	4.37	CN1Cc2cc(OCCCN3CCC(F)CC3)ccc2C(c2ccc(OC(F)F)cc2)C1 (stereo unspecified)	
2				CSc1ccc(C2CN(C)Cc3cc(OCCCN4CCC(F)CC4)ccc32)cc1 (racemic)	Activity [9]: Not Active; Activity [10]: Not Active; Ki [11]: 118 nM; Ki [12]: 46 nM; clearance [5]: 18.5 mL/min/kg; Vd [6]: 9.6 L/kg; half-life [7]: 9.9 h; bioavailability [8]: 21%; Cmax [13]: 2400 nM; ED50 (Rattus norvegicus [14]): 0.1 mg/kg; ED50 (Rattus norvegicus [15]): 0.05 mg/kg; concentration (Brain): 130 nM
4.5	9.3			COc1ccc(C2CN(C)Cc3cc(OCCCN4CCC(F)CC4)ccc32)cc1 (single isomer, unassigned; (-))	
4.4	13	8.3		Cc1ccc(C2CN(C)Cc3cc(OCCCN4CCC(F)CC4)ccc32)cc1 (stereo unspecified)	
1.7	2.7			COc1ccc(C2CN(C)Cc3cc(OCCCN4CCC(F)CC4)ccc32)cc1 (racemic)	Vdss (Rattus norvegicus [16]): 19.9 L/kg; t1/2 (Rattus norvegicus [17]): 16 h; F (Rattus norvegicus [18]): 6%; Cmax [13]: 1500 nM
7.8	16	3.5	1.41	CN1Cc2cc(OCCCN3CCC(F)CC3)ccc2C(c2ccc(C#N)cc2)C1 (stereo unspecified)	
